Measured values from PMC6388690 (Journal of medicinal chemistry, 2018).
Where a name gives a salt, the structure may show the parent alone.

What was measured:
[1] = microsomes
[2] = Reactivity with GSH monitored by 1H NMR; conditions: 37°C, 1.5–2 equiv GSH, pH 7.4, compared to oridonin
[3] = test system: MDA-MB-231 xenograft tumors; assay: MDA-MB-231 orthotopic xenograft tumor growth in nude mice; assay type: in vivo; conditions: intraperitoneal; for inhibitory effect on tumor growth compared to vehicle: daily
Method in brief: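 Female nude mice aged 6–8 weeks, kept in a barrier unit on a 12 h light–dark cycle. Freshly harvested MDA-MB-231 cells (1.0 × 106 in 100 μL PBS) injected into the no. 3 mammary fat pad, then mice randomized into 4 groups. Once tumours reached 80–100 mm3, daily ip test compound (10 or 15 mg/kg), parent natural product or vehicle, all dissolved in DMSO. Tumour volume (V = 0.5 × L × W2) and body weight measured daily; mean ± SEM.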

[4] = relatively long time (hours); cited from earlier work
t(8;21) leukemia = conditions: 7.5 and 15 mg/kg; cited from earlier work
[5] = test system: MCF-7 and MDA-MB-231 cells; assay: MTT growth inhibition screen in two breast cancer cell lines; assay type: cell-based, human; conditions: MCF-7 and MDA-MB-231, MTT
Method in brief: (§1)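 MTT proliferation assay: cells seeded at 1 × 10^4 per well and treated with DMSO or test compound at 0.1, 0.33, 1.0, 3.3 and 10 μM for 72 h. MTT reagent added, then OD 560 nm read after 1 h at 37°C. Quadruplicate wells per concentration.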

MDA-MB-231 cells [6] = assay: MTT cell proliferation assay; assay type: cell-based, human
Method in brief: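 MDA-MB-231 cells seeded at 1 × 10^4 per well, then exposed to DMSO vehicle or test compound at 0.1, 0.33, 1.0, 3.3 and 10 μM for 72 h. Proliferation read by MTT reagent, with OD at 560 nm after 1 h at 37°C. Quadruplicate wells per concentration. Mean ± SD of at least three independent experiments; one-way ANOVA across groups.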

MCF-7 cells [7] = assay: MTT cell proliferation assay; assay type: cell-based, human
Method in brief: as §1

SK-BR3 cells [8] = assay: MTT cell proliferation assay; assay type: cell-based, human
Method in brief: as §1

MDA-MB-468 cells [9] = assay: MTT cell proliferation assay; assay type: cell-based, human
Method in brief: as §1

MDA-MB-231 cells [10] = assay: Colony-formation assay; assay type: cell-based, human; conditions: MDA-MB-231, low micromolar concentrations, 2 weeks
SK-BR3 cells [11] = assay: Colony-formation assay; assay type: cell-based, human; conditions: SK-BR3, low micromolar concentrations, 2 weeks
MDA-MB-468 cells [12] = assay: Colony-formation assay; assay type: cell-based, human; conditions: MDA-MB-468, low micromolar concentrations, 2 weeks
MCF-7 cells [13] = assay: Colony-formation assay; assay type: cell-based, human; conditions: MCF-7, low micromolar concentrations, 2 weeks
MDA-MB-231 cells [14] = assay: Cellular apoptosis assay; assay type: cell-based, human; conditions: 48 h
Method in brief: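 MDA-MB-231 cells, 2.5 × 10^5 per well, exposed to DMSO vehicle or test compound (1, 5, 10, 15 or 20 μM) for 48 h. Adherent and floating cells pooled and washed in PBS, then resuspended in PBS with 1% BSA plus Annexin V and dead-cell reagent for 20 min at room temperature. Read immediately on a cell analyzer; mean ± SD, ≥3 independent experiments.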

NF-κB (p65) = assay: Western-blot analysis of apoptosis biomarkers; assay type: cell-based, human; conditions: MDA-MB-231, 48 h, dose-dependent
Method in brief: (§2)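 MDA-MB-231 cells given DMSO or test compound at several concentrations for 48 h, then lysed. Protein measured by Bradford (BSA standard); 40 μg resolved by SDS-PAGE and transferred to NC membrane. Blocked in 5% nonfat milk, then primaries overnight: Bcl-2 1:200, cleaved PARP 1:500, NF-κB 1:1000, Bax 1:1000, β-actin 1:2000. Secondary antibody applied; bands detected by ECL.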

cleaved PARP = assay: Western-blot analysis of apoptosis biomarkers; assay type: cell-based, human; conditions: MDA-MB-231, 48 h, dose-dependent
Method in brief: as §2

Bcl-2 to Bax ratio = assay: Western-blot analysis of apoptosis biomarkers; assay type: cell-based, human; conditions: MDA-MB-231, 48 h
Method in brief: as §2

MCF-10A cells = assay: Growth inhibition on normal mammary epithelial cells; assay type: cell-based, human; conditions: 48 h
Method in brief: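 Normal mammary epithelial MCF-10A cells treated for 48 h with varying concentrations of test compound or the parent natural product. Mean ± SD of three independent experiments. Student t-test against the parent natural product at the same concentration.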

[15] = 2 equiv of GSH at pH 7.4; cited from earlier work

CC1(C)O[C@@H]2[C@H]3CC[C@H]4[C@@]56CO[C@@](O1)([C@@H](O)[C@@H]5C(C)(C)CC[C@@H]6O)[C@@]24C(=O)C31CN1 (stereo partly drawn) [Compound 25, (2R,3′S,3a′R,3a1′R,6a′R,7′S,11′S,11a′S)-7′,11′-Dihydroxy-5′,5′,8′,8′-tetramethyldecahydro-2′H-spiro[aziridine-2,15′-[6a,11a]-(epoxymethano)[3,3a1]ethanophenanthro[1,10-de][1,3]dioxin]-14’-one]
microsomal stability compared to oridonin [1]: higher microsomal and plasma stability

C=C1C(=O)[C@@]23[C@@H]4OC(C)(C)O[C@@]25OC[C@@]2([C@H]([C@@H]5O)C(C)(C)CC[C@@H]2O)[C@@H]3CC[C@@H]14 [Compound 20]
Reactivity / stability of covalent warhead toward GSH (in words) [2]: slightly weakens the reactivity of the enone

C=C1C(=O)[C@]23[C@H](OC(=O)[C@H](C)N)[C@H]1CC[C@H]2[C@@]12CO[C@@]3(O)[C@@H](O)[C@@H]1C(C)(C)CC[C@@H]2O.O=C(O)C(F)(F)F [Compound 14]
Reactivity / stability of covalent warhead toward GSH (in words) [2]: may enhance the enone’s reactivity

C=C1C(=O)[C@]23[C@H](O)[C@H]1CC[C@H]2[C@@]12CO[C@]3(O)[C@@H](O)[C@@H]1C(C)(C)CC[C@@H]2O [oridonin]
antitumor efficacy, 44 versus oridonin ([3]; 10 mg/kg): comparable efficacy | stability in strong acidic or basic media [4]: not stable | inhibition of tumor growth (t(8;21) leukemia): Inhibition of tumor growth in t(8;21) leukemia murine model (7.5 and 15 mg/kg)

CCC(=O)N1CC12C(=O)[C@@]13[C@@H]4OC(C)(C)O[C@@]15OC[C@@]1([C@H]([C@@H]5O)C(C)(C)CC[C@@H]1O)[C@@H]3CC[C@H]42 (stereo partly drawn) [Compound 45]
antiproliferative activity (in words) [5]: complete loss of activity

C=CC(=O)N1CC12C(=O)[C@@]13[C@@H]4OC(C)(C)O[C@@]15OC[C@@]1([C@H]([C@@H]5O)C(C)(C)CC[C@@H]1O)[C@@H]3CC[C@H]42 (stereo partly drawn) [Compound 44]
suppression of proliferation (dose-dependent) (MDA-MB-231 cells [6]): suppressed the proliferation | suppression of proliferation (dose-dependent) (MCF-7 cells [7]): suppressed the proliferation | suppression of proliferation (dose-dependent) (SK-BR3 cells [8]): suppressed the proliferation | suppression of proliferation (dose-dependent) (MDA-MB-468 cells [9]): suppressed the proliferation | inhibition of colony formation (MDA-MB-231 cells [10]): significantly inhibit the colony formation | inhibition of colony formation (SK-BR3 cells [11]): significantly inhibit the colony formation | inhibition of colony formation (MDA-MB-468 cells [12]): significantly inhibit the colony formation | inhibition of colony formation (MCF-7 cells [13]): significantly inhibit the colony formation | apoptotic cells (early and late apoptosis together) (MDA-MB-231 cells [14]; 10 μM): 18.2% | apoptotic cells (early and late apoptosis together) (MDA-MB-231 cells [14]; 15 μM): 26.8% | apoptotic cells (early and late apoptosis together) (MDA-MB-231 cells [14]; 20 μM): 47.6% | NF-κB (p65) protein expression (NF-κB (p65)): down-regulation | cleaved PARP expression (cleaved PARP): up-regulation | ratio of Bcl-2 to Bax (Bcl-2 to Bax ratio): reduced | growth-inhibitory activity against MCF-10A in comparison to oridonin (MCF-10A cells; 0–10 μM): comparable | growth-inhibitory activity against MCF-10A in comparison to oridonin (MCF-10A cells; 15~100 μM): significantly lower | antitumor efficacy, 44 versus oridonin ([3]; 10 mg/kg): comparable efficacy | inhibitory effect on tumor growth compared to vehicle ([3]; 10 mg/kg): significant inhibitory effect | inhibitory effect on tumor growth compared to vehicle ([3]; 15 mg/kg): significant inhibitory effect | inhibitory effect on tumor growth compared to the oridonin group ([3]; 15 mg/kg, one-way ANOVA p = 0.0023): better inhibitory effect

C=CCNc1nc2c(s1)CC(C)(C)[C@H]1[C@H](O)[C@]3(O)OC[C@@]21[C@@H]1CC[C@@H]2[C@@H](O)[C@@]13C(=O)C21CN1 (stereo partly drawn) [Compound 43]
antiproliferative activity (in words) [5]: moderate activities

COC(=O)/C=C/C(=O)OC [dimethyl fumarate]
half-life with GSH [15]: 50 to 60 min

C=CCNc1nc2c(s1)CC(C)(C)[C@H]1[C@H](O)[C@]3(O)OC[C@@]21[C@@H]1CC[C@@H]2[C@@H](O)[C@@]13C(=O)C21CN1C(=O)OCC1c2ccccc2-c2ccccc21 (stereo partly drawn) [Compound 42]
antiproliferative activity (in words) [5]: moderate activities
